Measured values from ChEMBL document CHEMBL4513216, “Probing the Open Global Health Chemical Diversity Library for Multistage-Active Starting Points for Next-Generation Antimalarials” (ACS Infect Dis, 2020).

Assay: Toxicity liver stage against HepG2, at 10uM
Assay type: cell-based
Design: test concentration 10 uM, cell line HepG2-A16-CD81EGFP
Conditions: human, HepG2-A16-CD81EGFP cells; read-out: INHIBITION
Procedure, shortened: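 Uninfected HepG2-A16-CD81EGFP cells, 3 × 10^3 per well, 1536-well, plated on prespotted compound at 10 μM final, parasite-free screening media added to match infected plates; puromycin 10 μM positive, DMSO 0.5% negative; run in parallel with 48 h PbLuc assay at 37 °C, 5% CO2; viability by CellTiter-Glo luminescence, normalized to controls.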

O=C(NCCCNc1ccc(C(F)(F)F)cn1)c1ccc2c(c1)OCO2
cytotoxicity at 10 µM: -8.51%

CCS(=O)(=O)NCCN1CCc2ccc(F)cc2C1C (stereo unspecified)
cytotoxicity at 10 µM: 6.88%

Cc1cc(C2CCCN(C(=O)c3cccnc3)C2)ccn1 (stereo unspecified)
cytotoxicity at 10 µM: -21.3%

CC(C)NC(=O)C1CCc2nnc(C(C)(C)C)n21 (stereo unspecified)
cytotoxicity at 10 µM: 2.74%

Fc1ccc(-c2nnc(CN3CCn4c(nnc4C4CC4)C3)o2)cc1
cytotoxicity at 10 µM: 0.577%

COc1cc(CNC(C)Cn2ccnc2)cc2c1OCO2 (stereo unspecified)
cytotoxicity at 10 µM: 2.67%

Clc1cccc(Cl)c1CN(CCCN1CCOCC1)Cc1cccnc1
cytotoxicity at 10 µM: -0.52%

OCCc1cc(CC2(NCc3ccc(C(F)(F)F)cc3)COC2)no1
cytotoxicity at 10 µM: -4.41%

O=C(NCCc1nncn1C1CC1)C1SCCc2sccc21 (stereo unspecified)
cytotoxicity at 10 µM: -1.6%

Cc1cc2nc(CN(C)c3ccc(Cl)cc3)cc(=O)n2o1
cytotoxicity at 10 µM: -13%

O=C(NCCc1coc(-c2ccc(F)cc2)n1)NC1CC1
cytotoxicity at 10 µM: -3.24%

CCNC(=O)N1C[C@@H]2OCC(=O)N(C)[C@@H]2C1
cytotoxicity at 10 µM: 7.65%

Cc1nc(C)n(CC2CCCN(CC(=O)Nc3ccncc3)C2)n1 (stereo unspecified)
cytotoxicity at 10 µM: -5.75%

COc1c(CNC2CCc3cc(C)ccc32)c(C)nn1C (stereo unspecified)
cytotoxicity at 10 µM: -0.0225%

COC(=O)CCNC(=O)c1ccoc1CN1c2ccccc2CC1C (stereo unspecified)
cytotoxicity at 10 µM: -9.23%

CCc1nc(CN2CCN(C(=O)c3cnccn3)CC2)cs1
cytotoxicity at 10 µM: -8.92%

CS(=O)(=O)NCCNC(=O)C1(c2cccc(Cl)c2)CC1
cytotoxicity at 10 µM: 5.63%

COc1ccc(CNC(=O)NCc2nc(C)c(C)s2)cn1
cytotoxicity at 10 µM: 8.73%

CCCc1nnc(N2CCN(c3cccc(C)c3C)CC2)o1
cytotoxicity at 10 µM: 9.59%

O[C@@H]1CN(Cc2cnccn2)C[C@H]1Oc1ccccc1
cytotoxicity at 10 µM: -29.5%

CN(C)c1ccc(C(=O)N2CCCCC2CC(N)=O)c(F)c1 (stereo unspecified)
cytotoxicity at 10 µM: 7.12%

Cc1nc(CC(C)C)cc(C(=O)N2C[C@@H](CN(C)C)[C@@H](CO)C2)n1
cytotoxicity at 10 µM: 0.868%

CCC(=O)NCC(=O)Nc1ncc(I)cc1C
cytotoxicity at 10 µM: 5.4%

CCOC(=O)[C@@H]1[C@@H](c2ccccc2)CN2CCN(C(=O)N(C)C)C[C@H]12
cytotoxicity at 10 µM: 14.8%

CCN(CC)c1ccc(-c2nc(-c3cccc(OC)c3OC)no2)cn1
cytotoxicity at 10 µM: 20%

CN(C)CCN1C(=O)CO[C@@H]2CN(c3ncc(F)cn3)C[C@H]21
cytotoxicity at 10 µM: 0.81%

COc1ccc(-n2nnnc2C2(NCc3ccco3)CCCCC2)cc1
cytotoxicity at 10 µM: 9.65%

O=C(c1cccs1)N1CCC(n2nc(-c3ccco3)ccc2=O)CC1
cytotoxicity at 10 µM: -6.62%

O=S(=O)(c1ccc(F)cc1)N1CCN(CCCn2ccnc2)CC1
cytotoxicity at 10 µM: -5.63%

COC(=O)CCNC(=O)c1coc(COc2ccc(F)cc2)n1
cytotoxicity at 10 µM: -4.1%

Cc1cc(C)c(-n2cccn2)c(CN2CCOCC(CN(C)C)C2)c1 (stereo unspecified)
cytotoxicity at 10 µM: -8.83%

Cc1cccc(C(C(=O)NCCCc2ccccn2)N(C)C)c1 (stereo unspecified)
cytotoxicity at 10 µM: -7.16%

CCc1nc(C2CCCN2C(=O)CCc2nc(C(C)(C)C)no2)no1 (stereo unspecified)
cytotoxicity at 10 µM: -0.819%

Cc1cc(C)c(C(=O)N2CCOCC2c2c(C)n[nH]c2C)o1 (stereo unspecified)
cytotoxicity at 10 µM: -4.01%

Cc1ccc(C(=O)N2CCOC(c3ncc(CN(C)C)[nH]3)C2)cc1F (stereo unspecified)
cytotoxicity at 10 µM: 0.388%

Cc1nc[nH]c1CN(C)CC1CCCN(CCc2ccc(Cl)cc2)C1 (stereo unspecified)
cytotoxicity at 10 µM: -15.5%

CN(c1nc(Cn2cnccc2=O)cs1)C1CC1
cytotoxicity at 10 µM: -6.59%

Cc1ccc(C2CCCN2Cc2nc3c(cnn3C)c(=O)[nH]2)cc1C (stereo unspecified)
cytotoxicity at 10 µM: -0.858%

CCN(CC)C(=O)CN(C)C(=O)c1cc(-c2cccc(Cl)c2)no1
cytotoxicity at 10 µM: 4.28%

Cc1ccc(CNC(=O)Nc2nccs2)cn1
cytotoxicity at 10 µM: -23.8%

CCN(CC)C(=O)Cn1cc(C(=O)NCCc2scnc2C)nn1
cytotoxicity at 10 µM: -4.47%

Cc1noc(C)c1CN1CCOC2(CCCN(c3nncs3)C2)C1 (stereo unspecified)
cytotoxicity at 10 µM: -2.82%

COc1ccc(SC(C)C(=O)N2CCC(C(=O)N3CCCC3)CC2)cc1 (stereo unspecified)
cytotoxicity at 10 µM: 1.03%

CCS(=O)(=O)NCCNc1cc(-n2cccc2)ncn1
cytotoxicity at 10 µM: -3.5%

NC(=O)COc1cccc(Cn2cc(Br)cn2)c1
cytotoxicity at 10 µM: 1.98%

Cn1c(C(=O)NC2CC2)nc2c1CCN(c1ncccn1)C2
cytotoxicity at 10 µM: -4.75%
